Source: ChEMBL document CHEMBL1833827, “Synthesis and anticandidal activity of new triazolothiadiazine derivatives” (Eur J Med Chem, 2011)
≈ marks a conversion by molar mass, not a printed value.

Columns and labels:
Candida albicans [1] = assay: Antifungal activity against Candida albicans ATCC 90028 by NCCLS M27-A2 microbroth dilution method; type: functional
Candida albicans [2] = assay: Antifungal activity against Candida albicans NRRL Y-12983 by NCCLS M27-A2 microbroth dilution method; type: functional
Candida parapsilosis = assay: Antifungal activity against Candida parapsilosis NRRL Y-12696 by NCCLS M27-A2 microbroth dilution method; type: functional; conditions: Lodderomyces parapsilosis
Nakaseomyces glabratus [3] = assay: Antifungal activity against Candida glabrata clinical isolate (Osmangazi university) by NCCLS M27-A2 microbroth dilution method; type: functional
Nakaseomyces glabratus [4] = assay: Antifungal activity against Candida glabrata clinical isolate (Anadolu university) by NCCLS M27-A2 microbroth dilution method; type: functional
NIH3T3 = assay: Cytotoxicity against mouse NIH/3T3 cells after 24 hrs by MTT assay; type: cell-based; conditions: NIH3T3, 24 h
Summary of the method: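 NIH/3T3 mouse fibroblasts (ATCC) grown in DMEM with 10% fetal calf serum, penicillin and streptomycin at 37 °C in 5% CO2. Cells were seeded at 2 × 10^4 cells/mL and preincubated 24 h. Compounds went from DMSO stocks diluted in medium (final DMSO <0.1%) at 0.5–500 µg/mL for 24 h. MTT was added at 0.5 mg/mL final for 4 h at 37 °C. Formazan was dissolved in DMSO and read at 540 nm. Triplicate wells per concentration. IC50 is the concentration reducing absorbance to 50% of control, reported as mean ± SD.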

Pichia kudriavzevii = assay: Antifungal activity against Candida krusei NRRL Y-7179 by NCCLS M27-A2 microbroth dilution method; type: functional
Candida albicans [5] = assay: Antifungal activity against Candida albicans clinical isolate by NCCLS M27-A2 microbroth dilution method; type: functional
Candida tropicalis = assay: Antifungal activity against Candida tropicalis NRRL Y-12968 by NCCLS M27-A2 microbroth dilution method; type: functional

SMILES | MIC (Candida albicans [1]) [µg/mL] | MIC (Candida albicans [2]) [µg/mL] | MIC (Candida parapsilosis) [µg/mL] | MIC (Nakaseomyces glabratus [3]) [µg/mL] | MIC (Nakaseomyces glabratus [4]) [µg/mL] | MIC (Pichia kudriavzevii) [µg/mL] | MIC (Candida albicans [5]) [µg/mL] | MIC (Candida tropicalis) [µg/mL] | IC50 (NIH3T3) [µg/mL]
Cc1ccc(C2=Nn3c(CCc4ccc(O)cc4)nnc3SC2)cc1 | 750 (≈ 2140 µM) | 1500 (≈ 4280 µM) | 370 (≈ 1060 µM) | 750 (≈ 2140 µM) | 750 (≈ 2140 µM) | 370 (≈ 1060 µM) | 750 (≈ 2140 µM) | 1500 (≈ 4280 µM) | 400 (≈ 1140 µM)
Oc1ccc(CCc2nnc3n2N=C(c2ccc(Cl)cc2)CS3)cc1 | 750 (≈ 2020 µM) | 1500 (≈ 4040 µM) | 370 (≈ 998 µM) | 750 (≈ 2020 µM) | 750 (≈ 2020 µM) | 750 (≈ 2020 µM) | 750 (≈ 2020 µM) | 750 (≈ 2020 µM) | 86.7 (≈ 234 µM)
Oc1ccc(CCc2nnc3n2N=C(c2ccc(F)cc2)CS3)cc1 | 1500 (≈ 4230 µM) | 1500 (≈ 4230 µM) | 1500 (≈ 4230 µM) | 1500 (≈ 4230 µM) | 370 (≈ 1040 µM) | 180 (≈ 508 µM) | 180 (≈ 508 µM) | 1500 (≈ 4230 µM) | 367 (≈ 1030 µM)
CC(=O)N1CCN(c2ccc(OCC3COC(Cn4ccnc4)(c4ccc(Cl)cc4Cl)O3)cc2)CC1 (stereo not drawn) [KETOCONAZOLE] | 30 (≈ 56.5 µM) | 15 (≈ 28.2 µM) | 7 (≈ 13.2 µM) | 15 (≈ 28.2 µM) | 7 (≈ 13.2 µM) | 3 (≈ 5.65 µM) | 30 (≈ 56.5 µM) | 3 (≈ 5.65 µM) | –
Cc1ccc(C2=Nn3c(CCC4CCCCC4)nnc3SC2)cc1 | 180 (≈ 529 µM) | 90 (≈ 264 µM) | 370 (≈ 1090 µM) | 90 (≈ 264 µM) | 180 (≈ 529 µM) | 180 (≈ 529 µM) | 90 (≈ 264 µM) | 750 (≈ 2200 µM) | 198 (≈ 582 µM)

Continued, in another order:

MIC (Candida albicans [1]) [µg/mL] | MIC (Candida albicans [2]) [µg/mL] | MIC (Candida parapsilosis) [µg/mL] | MIC (Nakaseomyces glabratus [3]) [µg/mL] | MIC (Nakaseomyces glabratus [4]) [µg/mL] | MIC (Pichia kudriavzevii) [µg/mL] | MIC (Candida albicans [5]) [µg/mL] | MIC (Candida tropicalis) [µg/mL] | SMILES | IC50 (NIH3T3) [µg/mL]
90 (≈ 242 µM) | 90 (≈ 242 µM) | 180 (≈ 485 µM) | 90 (≈ 242 µM) | 90 (≈ 242 µM) | 180 (≈ 485 µM) | 90 (≈ 242 µM) | 180 (≈ 485 µM) | O=[N+]([O-])c1ccc(C2=Nn3c(CCC4CCCCC4)nnc3SC2)cc1 | 210 (≈ 565 µM)
90 (≈ 261 µM) | 90 (≈ 261 µM) | 370 (≈ 1070 µM) | 370 (≈ 1070 µM) | 90 (≈ 261 µM) | 90 (≈ 261 µM) | 370 (≈ 1070 µM) | 750 (≈ 2180 µM) | Fc1ccc(C2=Nn3c(CCC4CCCCC4)nnc3SC2)cc1 | 106 (≈ 308 µM)
80 (≈ 238 µM) | 370 (≈ 1100 µM) | 180 (≈ 535 µM) | 40 (≈ 119 µM) | 180 (≈ 535 µM) | 370 (≈ 1100 µM) | 90 (≈ 268 µM) | 90 (≈ 268 µM) | Oc1ccc(CCc2nnc3n2N=C(c2ccccc2)CS3)cc1 | 31.6 (≈ 93.9 µM)
90 (≈ 276 µM) | 180 (≈ 551 µM) | 370 (≈ 1130 µM) | 90 (≈ 276 µM) | 90 (≈ 276 µM) | 180 (≈ 551 µM) | 90 (≈ 276 µM) | 180 (≈ 551 µM) | c1ccc(C2=Nn3c(CCC4CCCCC4)nnc3SC2)cc1 | 433 (≈ 1330 µM)
90 (≈ 236 µM) | 750 (≈ 1970 µM) | 40 (≈ 105 µM) | 90 (≈ 236 µM) | 90 (≈ 236 µM) | 180 (≈ 472 µM) | 90 (≈ 236 µM) | 90 (≈ 236 µM) | O=[N+]([O-])c1ccc(C2=Nn3c(CCc4ccc(O)cc4)nnc3SC2)cc1 | 307 (≈ 804 µM)
40 (≈ 111 µM) | 40 (≈ 111 µM) | 20 (≈ 55.4 µM) | 90 (≈ 249 µM) | 40 (≈ 111 µM) | 370 (≈ 1030 µM) | 180 (≈ 499 µM) | 90 (≈ 249 µM) | Clc1ccc(C2=Nn3c(CCC4CCCCC4)nnc3SC2)cc1 | 103 (≈ 285 µM)
